From ChEMBL document CHEMBL1152856, “Design, synthesis and molecular modeling study of acylated 1,2,4-triazole-3-acetates with potential anti-inflammatory activity” (Eur J Med Chem, 2009)

Assays:
Rattus norvegicus [1] = test: Antiinflammatory activity in albino rat assessed as inhibition of carrageenan-induced paw edema at 5 mg/kg, po administered 30 mins before carrageenan challenge measured after 3 hrs; assay type: functional
How it was run: (§1)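 Rats dosed orally with compound suspended in 0.5% carboxymethyl cellulose; controls got CMC vehicle. 30 min later, 0.1 mL freshly prepared 1% carrageenan in normal saline injected subplantar into right hind paw. Paw thickness measured at 60, 120 and 180 min after dosing. Result given as % inhibition of edema ± S.E.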

Rattus norvegicus [2] = test: Antiinflammatory activity in albino rat assessed as inhibition of carrageenan-induced paw edema at 5 mg/kg, po administered 30 mins before carrageenan challenge measured after 1 hr; assay type: functional; how it was run: as §1
Rattus norvegicus [3] = test: Antiinflammatory activity in albino rat assessed as inhibition of carrageenan-induced paw edema at 5 mg/kg, po administered 30 mins before carrageenan challenge measured after 2 hrs; assay type: functional; how it was run: as §1
[4] = Toxicity in ip dosed albino mouse assessed as mortality after 24 hrs; assay type: organism-based; details: in vivo
How it was run: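 Adult male albino mice (25-30 g), groups of five, given graded doses intraperitoneally. Mortality per group recorded 24 h after injection. LD50 calculated by a graphical method.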

Rattus norvegicus [5] = test: Gastrointestinal toxicity in albino rat assessed as ulcer index at 100 mg/kg, po after 6 hrs; assay type: organism-based; parameters: dose 100 mg/kg, route oral; details: in vivo
How it was run: (§2)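 Oral dosing by stomach tube with suspensions in 0.5% w/v aqueous carboxymethyl cellulose (10, 50, 100 mg/kg); controls got equal volume of vehicle. Rats killed at 6 h, stomachs opened along greater curvature, washed, mucosa examined by stereomicroscope. Ulcer = lesion ≥0.5 mm; five patches = 1 mm. Ulcer index = summed lesion lengths divided by animal number; groups of 6.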

Rattus norvegicus [6] = test: Gastrointestinal toxicity in albino rat assessed as ulcer index at 50 mg/kg, po after 6 hrs; assay type: organism-based; parameters: dose 50 mg/kg, route oral; details: in vivo; how it was run: as §2
Rattus norvegicus [7] = test: Gastrointestinal toxicity in albino rat assessed as ulcer index at 10 mg/kg, po after 6 hrs; assay type: organism-based; parameters: dose 10 mg/kg, route oral; details: in vivo; how it was run: as §2

| Structure (SMILES) | inhibition in vivo at 5 mg/kg (Rattus norvegicus [1]) [%] | inhibition in vivo at 5 mg/kg (Rattus norvegicus [2]) [%] | inhibition in vivo at 5 mg/kg (Rattus norvegicus [3]) [%] | LD50 at 24 h [4] [mg/kg] | UI (Rattus norvegicus [5]) | UI (Rattus norvegicus [6]) | UI (Rattus norvegicus [7]) |
| --- | --- | --- | --- | --- | --- | --- | --- |
| CCOC(=O)Cc1nc(N)n(C(=O)c2ccccc2)n1 | 57.5 | 31.6 | 38.5 |  |  |  |  |
| Nc1nc(CC(=O)O)n[nH]1 | 48.1 | 22.3 | 29.5 |  |  |  |  |
| CCOC(=O)Cc1nc(N)n(C(=O)c2ccc(Br)cc2)n1 | 64.1 | 34.8 | 43 | 120 |  |  |  |
| CCOC(=O)Cc1nc(N)n(C(=O)c2ccc(OC)cc2)n1 | 60 | 32.8 | 41.5 |  |  |  |  |
| CCOC(=O)Cc1nc(N)n(C(=O)c2ccc([N+](=O)[O-])cc2)n1 | 68.2 | 36.1 | 46.3 | 90 |  |  |  |
| CCOC(=O)Cc1nc(N)n(C(=O)c2ccc(Cl)cc2)n1 | 62.8 | 34.2 | 42.3 | 130 | 0.75 | 0.5 | 0 |
| CCOC(=O)Cc1n[nH]c(NC(=O)c2ccc([N+](=O)[O-])cc2)n1 | 59.8 | 32.6 | 42.1 |  |  |  |  |
| CCOC(=O)Cc1n[nH]c(NC(=O)c2ccc(OC)cc2)n1 | 56 | 30.2 | 38.2 |  |  |  |  |
| CCOC(=O)Cc1n[nH]c(N)n1 | 51.8 | 25 | 33.6 |  |  |  |  |
| CCOC(=O)Cc1n[nH]c(NC(=O)c2ccc(Br)cc2)n1 | 58.8 | 31.3 | 40.4 |  |  |  |  |
| CCOC(=O)Cc1n[nH]c(NC(=O)c2ccccc2)n1 | 55.3 | 26.8 | 36.2 |  |  |  |  |
| CCOC(=O)Cc1n[nH]c(NC(=O)c2ccc(Cl)cc2)n1 | 58.5 | 31.1 | 39.1 |  | 0.75 | 0 | 0 |
| COc1ccc2c(c1)c(CC(=O)O)c(C)n2C(=O)c1ccc(Cl)cc1 [INDOMETHACIN] | 60.8 | 31.5 | 40.1 | 50 | 2.1 | 1.9 | 2.5 |
